Screening results deposited in PubChem by Sanford-Burnham Center for Chemical Genomics.
Only some compounds are listed: those with a hit (about 4.1% of all), similar ones and a draw of the others.
UPR XBP1 act: activators of adaptive arm of unfolded protein response (XBP1); activation, % at 20 µM; CHO-XBP1 luciferase reporter, IRE1-XBP1 UPR activation, luminescence; percent of tunicamycin response, DMSO as zero; AID 463104; 330,000 compounds, 0.33% hits;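 active = versus positive control, 20 µM dose yields 30% or more activation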;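 also: 100% = tunicamycin at 10 µg/mL and 0% = DMSO only wells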
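Material: CHO cell line with stable XBP1 luciferase reporter; schedule: 16-18 h cell attachment at 37 °C, then 6 h compound exposure; signal: glow luminescence from Steady-Glo reagent; medium: serum-containing F12 medium, 10% FBS; benchmarks: tunicamycin 10 µg/mL and vehicle-only wells; read-out: percent activation relative to tunicamycin reference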
Apaf-1 inh: blocks human Apaf-1 apoptosome activity; inhibition, % at 20 µM; O14727; reconstituted apoptosome caspase-3 activity, DEVD-Rh110 fluorescence; 330,000 compounds, 0.71% hits; AID 489030; active = inhibition of at least 40% at 20 µM;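 also: plate controls were DMSO wells for no effect and DEVD-CHO caspase inhibitor wells for full effect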
Target sequence (O14727 whole entry, looked up): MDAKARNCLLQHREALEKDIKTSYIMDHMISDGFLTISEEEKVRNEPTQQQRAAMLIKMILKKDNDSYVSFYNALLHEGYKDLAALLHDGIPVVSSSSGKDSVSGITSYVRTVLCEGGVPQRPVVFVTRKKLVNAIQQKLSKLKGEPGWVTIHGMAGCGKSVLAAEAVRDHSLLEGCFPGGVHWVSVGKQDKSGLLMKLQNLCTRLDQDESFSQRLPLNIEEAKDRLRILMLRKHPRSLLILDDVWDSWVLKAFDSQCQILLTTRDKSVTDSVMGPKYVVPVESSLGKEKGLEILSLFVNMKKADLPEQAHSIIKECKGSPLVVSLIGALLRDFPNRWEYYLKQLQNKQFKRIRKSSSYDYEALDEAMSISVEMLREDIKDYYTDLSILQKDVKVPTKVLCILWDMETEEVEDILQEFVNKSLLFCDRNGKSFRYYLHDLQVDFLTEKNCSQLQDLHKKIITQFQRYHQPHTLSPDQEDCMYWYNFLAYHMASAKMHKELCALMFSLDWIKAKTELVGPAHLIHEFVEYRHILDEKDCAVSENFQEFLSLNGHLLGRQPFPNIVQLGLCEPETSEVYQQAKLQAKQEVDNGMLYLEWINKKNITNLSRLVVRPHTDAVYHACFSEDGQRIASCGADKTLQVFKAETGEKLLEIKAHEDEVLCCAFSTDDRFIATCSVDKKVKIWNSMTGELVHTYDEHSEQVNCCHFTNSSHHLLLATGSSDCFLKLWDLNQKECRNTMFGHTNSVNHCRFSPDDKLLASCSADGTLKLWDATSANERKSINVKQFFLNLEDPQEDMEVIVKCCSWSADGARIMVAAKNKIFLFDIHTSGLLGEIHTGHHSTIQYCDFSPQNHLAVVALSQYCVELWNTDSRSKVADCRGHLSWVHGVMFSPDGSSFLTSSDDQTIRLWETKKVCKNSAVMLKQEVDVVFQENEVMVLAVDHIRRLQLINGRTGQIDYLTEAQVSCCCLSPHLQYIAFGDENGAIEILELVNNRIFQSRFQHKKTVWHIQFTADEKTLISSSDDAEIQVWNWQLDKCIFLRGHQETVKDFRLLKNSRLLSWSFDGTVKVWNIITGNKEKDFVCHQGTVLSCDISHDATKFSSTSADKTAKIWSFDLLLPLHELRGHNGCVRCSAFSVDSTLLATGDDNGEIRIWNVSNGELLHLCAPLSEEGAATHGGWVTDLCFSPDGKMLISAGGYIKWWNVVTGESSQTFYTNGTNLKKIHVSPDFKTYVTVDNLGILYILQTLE
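Material: biochemical Apaf-1 apoptosome reconstitution. Medium: Hepes buffer, pH 7.5. Also added: cytochrome c activation, bis-DEVD rhodamine 110 substrate. Timing: 30 min compound preincubation, 50 min activation, room temperature. Measured by: rhodamine 110 fluorescence at Ex 480/Em 540 nm.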
UPR CHOP act: apoptotic UPR (CHOP) activation | CHO-CHOP luciferase reporter, luminescence; percent of tunicamycin response over DMSO baseline | activation, % at 10 µM | 330,000 compounds, 0.34% hits | AID 449763;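 active = at 10 µM dose, activation of 40% or more, normalized to positive control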;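 also: 100% = tunicamycin at 10 µg/mL and 0% = DMSO alone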
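System: CHO-CHOP luciferase reporter cell line | Buffer or medium: F12 medium containing 10% fetal bovine serum | Doses: One dose, 10 µM in 0.5% DMSO | Times: 6 h compound exposure at 37 °C after overnight seeding | Signal: Luciferase luminescence | Read-out: % activation vs tunicamycin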
UBC13 polyUb: blocks human UBC13 polyubiquitin chain formation | P61088 | TR-FRET | inhibition, % at 20 µM | 330,000 compounds, 0.47% hits | AID 485273; in the data active = inhibition above about 45%, passing the limit was not always enough
Mdm2 MdmX PPI: human Mdm2/MdmX binding inhibition; inhibition, % at 8 µM; O15151+Q00987; SaOS-2 split-luciferase Mdm2/MdmX complementation, luminescence; AID 485346; 330,000 compounds, 3% hits;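 active = inhibition of at least 50% at 8 µM in the primary screen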
Mdm2 MdmX conf: human Mdm2/MdmX binding inhibition, confirmed. shares compounds with Mdm2 MdmX PPI. luminescent assay. inhibition, % at 8 µM. 10,000 compounds, 55% hits. AID 489028; in the data active = inhibition above about 40%
Full FLuc ctr: inhibits full-length luciferase, flagging false Mdm2/MdmX hits; shares compounds with Mdm2 MdmX PPI; SaOS-2 full-length luciferase counterscreen, luminescence; inhibition, % at 8 µM; 6,200 compounds, 77% hits;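 active = mean inhibition at 8 µM reaching about 37%, which flags the compound as non-specific, limit read from the data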;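 also: p53-null SaOS-2 cells with luciferase driven by a doxycycline-inducible promoter; compound on cells about two nights before reading with doxycycline added after day one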
Active calls of the source: *.

Results for CC(=O)Nc1cccc(NC(=S)Nc2cccc(Cl)c2C)c1 ?
UPR XBP1 act: 0; Apaf-1 inh: -8; UPR CHOP act: 1; UBC13 polyUb: -2; Mdm2 MdmX PPI: -29

What do the screens show for `C=CCC[C@@H](Cc1ccc(F)cc1)C(=O)OC[C@H](Cc1c[nH]c2ccccc12)NC(=O)[C@H](CC=C)CC(=O)N(CCO)Cc1ccccc1`?
UPR XBP1 act: 2; Apaf-1 inh: 25; UPR CHOP act: 8; UBC13 polyUb: -6; Mdm2 MdmX PPI: 88*; Mdm2 MdmX conf: 22; Full FLuc ctr: 74*

How did C[C@H]1CC[C@H]2C(=O)N3[C@H](c4cccc(N5CCCC5=O)c4)[C@@H](C)CC[C@H]3C(=O)N2[C@@H]1c1cccc(N2CCCC2=O)c1 do in these assays?
UPR XBP1 act: -2; Apaf-1 inh: -3; UPR CHOP act: 0; UBC13 polyUb: -6; Mdm2 MdmX PPI: 9

How did CC[C@]12c3[nH]c4ccccc4c3CCN1C(=O)C(CC(=O)NC/C=C(\C)CCC=C(C)C)C[C@@H]2C(=O)N1CCN(C(=O)c2ccco2)CC1 (stereo partly specified) do in these assays?
UPR XBP1 act: 1; Apaf-1 inh: 22; UPR CHOP act: 15; UBC13 polyUb: 23; Mdm2 MdmX PPI: 54*; Mdm2 MdmX conf: -2

What do the screens show for `COc1ccc(/C=N/NC(=O)c2cc(C34CC5CC(CC(C5)C3)C4)[nH]n2)cc1OC`?
UPR XBP1 act: 2; Apaf-1 inh: 31; UPR CHOP act: 0; UBC13 polyUb: -2; Mdm2 MdmX PPI: 14

Results for CC(=O)Nc1nnc(SCC(=O)Nc2ccc3c(c2)OCCO3)s1 ?
UPR XBP1 act: -1; Apaf-1 inh: -2; UPR CHOP act: 0; UBC13 polyUb: 2; Mdm2 MdmX PPI: 16

How did Cn1c2ccccc2c2c(C(=O)NCCCN3CCCC3=O)cn(C3CCCCC3)c(=O)c21 do in these assays?
UPR XBP1 act: -2; Apaf-1 inh: 8; UPR CHOP act: -1; UBC13 polyUb: 1; Mdm2 MdmX PPI: 10

How did CC(=O)N1CC(=O)N=C1SCC(=O)Nc1nc(-c2ccccc2)c(-c2ccccc2)s1 do in these assays?
UPR XBP1 act: 16; Apaf-1 inh: 6; UPR CHOP act: 8; UBC13 polyUb: 5; Mdm2 MdmX PPI: 57*; Mdm2 MdmX conf: 10

How did COc1cccc(-c2nc(C(=O)NCC3CCCO3)cc3c2[nH]c2ccccc23)c1 (stereo unspecified) do in these assays?
UPR XBP1 act: 5; Apaf-1 inh: 5; UPR CHOP act: 7; UBC13 polyUb: 4; Mdm2 MdmX PPI: 65*; Mdm2 MdmX conf: 25

Results for O=C(NNC(=O)c1sccc1-n1cccc1)Nc1ccc(F)cc1 ?
UPR XBP1 act: -3; Apaf-1 inh: 0; UPR CHOP act: 1; UBC13 polyUb: -5; Mdm2 MdmX PPI: 25

Results for N#Cc1ccccc1S(=O)(=O)c1ccccc1C(=O)Nc1ccccc1 ?
UPR XBP1 act: 1; Apaf-1 inh: 8; UPR CHOP act: 2; UBC13 polyUb: 0; Mdm2 MdmX PPI: -3

How did CC1CCN(C(=S)Nc2ccc(SC(F)F)cc2)CC1 do in these assays?
UPR XBP1 act: 2; Apaf-1 inh: 4; UPR CHOP act: 6; UBC13 polyUb: 5; Mdm2 MdmX PPI: -58

What do the screens show for `CCn1cc2nc(SCC(=O)Nc3ccc(OC)cc3OC)n(Cc3ccc(OC)cc3)c(=O)c2n1`?
UPR XBP1 act: 4; Apaf-1 inh: 24; UPR CHOP act: -1; UBC13 polyUb: -1; Mdm2 MdmX PPI: 50*; Mdm2 MdmX conf: 42*; Full FLuc ctr: 52*

How did CSCCC(NC(=O)c1ccccc1Br)C(=O)N1CCC(C)CC1 (stereo unspecified) do in these assays?
UPR XBP1 act: -2; Apaf-1 inh: -12; UPR CHOP act: -1; UBC13 polyUb: 1; Mdm2 MdmX PPI: 28

How did CCOC(=O)c1c(C)[nH]c(C(=O)OCC(=O)NCc2ccc(F)cc2)c1C do in these assays?
UPR XBP1 act: -1; Apaf-1 inh: -20; UPR CHOP act: -1; UBC13 polyUb: -3; Mdm2 MdmX PPI: 78*; Mdm2 MdmX conf: 13

How did CCOc1ccccc1CNC(=O)CCCC(=O)n1nc(C)c2ccccc21 do in these assays?
UPR XBP1 act: -2; Apaf-1 inh: 17; UPR CHOP act: -2; UBC13 polyUb: 19; Mdm2 MdmX PPI: -17

Results for CC1CC(C)CN(S(=O)(=O)c2ccc(NC(=O)CN3C(=O)NC(C)(c4ccccc4)C3=O)cc2)C1 (stereo unspecified) ?
UPR XBP1 act: -8; Apaf-1 inh: 20; UPR CHOP act: 0; UBC13 polyUb: 0; Mdm2 MdmX PPI: 2

What do the screens show for `CCOc1ccc(NC(=O)Cn2nnc(C(=O)NCc3ccc4c(c3)OCO4)c2N)cc1`?
UPR XBP1 act: 3; Apaf-1 inh: -7; UPR CHOP act: 1; UBC13 polyUb: -6; Mdm2 MdmX PPI: 52*; Mdm2 MdmX conf: 18

What do the screens show for `O=S(=O)(CC(CN1CCCCC1)N1CCCCC1)c1ccccc1` (stereo unspecified)?
UPR XBP1 act: -1; Apaf-1 inh: -12; UPR CHOP act: -1; UBC13 polyUb: -4; Mdm2 MdmX PPI: 72*; Mdm2 MdmX conf: 66*; Full FLuc ctr: 17

What do the screens show for `CN(C)CCCN(C(=O)CCSc1ccccc1)c1nc2cc3c(cc2s1)OCO3`?
UPR XBP1 act: -1; Apaf-1 inh: 1; UPR CHOP act: 0; UBC13 polyUb: 20; Mdm2 MdmX PPI: 53*; Mdm2 MdmX conf: 38

How did Cc1ccc(Cc2c(C)c(C#N)c3[nH]c4ccccc4n3c2=O)cc1 do in these assays?
UPR XBP1 act: 5; Apaf-1 inh: 6; UPR CHOP act: 0; UBC13 polyUb: 3; Mdm2 MdmX PPI: 65*; Mdm2 MdmX conf: 55*; Full FLuc ctr: 36

What do the screens show for `N#CC1=C(N)N2C(=C(C#N)C1c1ccccc1)Sc1ccccc12` (stereo unspecified)?
UPR XBP1 act: -4; Apaf-1 inh: -2; UPR CHOP act: -1; UBC13 polyUb: -18; Mdm2 MdmX PPI: 4

What do the screens show for `COC(=O)/C=C1\C(=O)N(c2nc3ccccc3s2)C(=S)N1c1ccc(F)cc1`?
UPR XBP1 act: 12; Apaf-1 inh: 30; UPR CHOP act: 18; UBC13 polyUb: -9; Mdm2 MdmX PPI: -3

How did COC(=O)c1[nH]c2c(c1C)C(=O)CC(c1ccccc1)C2 (stereo unspecified) do in these assays?
UPR XBP1 act: 11; Apaf-1 inh: -3; UPR CHOP act: 0; UBC13 polyUb: -3; Mdm2 MdmX PPI: 70*; Mdm2 MdmX conf: 55*; Full FLuc ctr: 89*
